Hits are enriched below; roughly 2.6% of the tested compounds scored in any of these assays.
MDM2 E3 inh: blocks human Mdm2 ubiquitin ligase activity; 210,000 compounds, 0.11% hits; signal enhancement, % at 5 µM; AID 1230; cell-based MDM2 ubiquitination luciferase reporter, 2 h; 0 = plate control, 100 = twice control, blank-subtracted;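 active = signal enhancement of 30% or more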;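 also: luminescence tracks abundance of the self-degrading MDM2-luciferase fusion protein; higher signal means inhibition of MDM2 E3 ligase activity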
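Test system: mammalian cells stably expressing self-ubiquitinating, self-degrading MDM2 E3–luciferase fusion; Amount: 2000 cells in each well; Medium: DMEM; Schedule: 4 h settle plus 2 h compound, 37 °C; Technique: SteadyLite luciferase luminescence after 15 min room-temperature reagent incubation; Benchmarks: plate control and blank wells.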
HSF1 inhib: HSF1 inhibition | NIH3T3-HGL HSE-luciferase, MG132-induced, luminescence 8 h; active compounds read low | activity change, negative = inhibition, % at 7.5 µM (by protocol) | 300,000 compounds, 0.77% hits | AID 2098;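 active = more than half of replicate wells show activity change below -50%, luminescence cut by over half; inconclusive = some wells, but at most half, below -50%; inactive = no replicate well below -50%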;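 also: luciferase reports HSF-1 transcriptional activity via heat shock element; 0% = median of DMSO wells and -100% = zero luminescence signal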
Rad51 HR inh: blocks human Rad51 in homologous recombination; Q06609; hRad51 DNA strand exchange, fluorescence dequenching; inhibition, % at 10 µM; 200,000 compounds, 0.085% hits;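 active = inhibition above 40% at the single screening dose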;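 also: 0% = DMSO control wells and 100% = blanks with heterologous ssDNA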
Target sequence (Q06609 whole entry, looked up): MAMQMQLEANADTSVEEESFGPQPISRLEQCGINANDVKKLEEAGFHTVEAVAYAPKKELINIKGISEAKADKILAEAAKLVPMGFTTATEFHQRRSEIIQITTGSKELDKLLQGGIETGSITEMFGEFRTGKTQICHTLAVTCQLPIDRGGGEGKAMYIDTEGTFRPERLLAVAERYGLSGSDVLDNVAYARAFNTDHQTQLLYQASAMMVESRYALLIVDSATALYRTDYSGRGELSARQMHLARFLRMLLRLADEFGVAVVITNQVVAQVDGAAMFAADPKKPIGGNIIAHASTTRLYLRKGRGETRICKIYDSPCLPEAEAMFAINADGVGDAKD
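Material: hRad51 filaments on single-stranded DNA; Reagent: Donor/quencher-labelled 47-bp dsDNA substrate; Compound: 10 µM final, single point; Schedule: 37 °C 15-min filament assembly, 30-min compound preincubation, 15-min exchange; Technique: FRET fluorescence, excitation 485 nm, emission 520 nm; Benchmarks: control wells and blank wells on each plate.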
HSV augment: increases HSV replication in cells | HSV replication augmentation in cells, fold increase | maximum fold increase | 220,000 compounds, 0.005% hits; in the data active = maximum fold increase above about 1.5; inconclusive = no clear call, values can overlap the other calls; tested in PC3 cells
HSF1 activator: increases HSF-1 driven luciferase reporter signal; NIH3T3-HGL HSF-1 luciferase reporter, MG132, 8 h; 100% = twice DMSO control signal; activation, % at 9 µM; 300,000 compounds, 1.7% hits; AID 504408;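 active = mean replicate activation of at least 50% with a set share of replicates each reaching 50%; inconclusive = only one of those two conditions met; inactive = mean below 50% and too few replicates reaching it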;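 also: 0% = median of the neutral control wells and 100% = twice that signal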
Hsp70 activator: transcriptional activators of Hsp70; AID 1203; 200,000 compounds, 0.04% hits; HeLa Hsp70 promoter luciferase reporter, luminescence; scaled: vehicle 0, proteasome-inhibitor control 100%; activation, % at 10 µM;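 active = activation above the mean across all tested compounds plus 3 SD, cutoff set per campaign, cut at about 5.5% in these data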;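 also: 100% = MG132 at 30 µM as the positive control and 0% = DMSO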
* marks the source's active call; other numbers are inactive results; i = inactive; ? = inconclusive; · = no result shown.

SMILES	MDM2 E3 inh	HSF1 inhib	Rad51 HR inh	HSV augment	HSF1 activator	Hsp70 activator
CN(C)c1ccc(/C=C/C=C2/C(=O)NC(=O)N(c3ccccc3)C2=O)cc1	6.0	73.3	-19.3	·	119.0*	-0.5
C=C1C(=O)O[C@@H]2C[C@@H](C)[C@@H]3C4OC4C(=O)[C@@]3(C)[C@@H](O)[C@H]12 (stereo not given in full)	31.3*	17.1	-12.3	i	29.3	·
Cc1cc(C)cc(N2C(=O)NC(=O)/C(=C/c3cccn3-c3ccc(Cl)cc3)C2=O)c1	·	11.0	·	i	29.0	-0.3
O=C(CNC1CCCC1)Nc1ccc(N2CCCCCC2)cc1	-7.3	8.9	6.2	i	2.3	0.0
COCCNC(=O)c1c(NC(=O)c2ccc(Br)o2)n(Cc2ccccc2)c2nc3ccccc3nc12	-6.9	29.7	·	?	65.9*	0.7
COc1ccc(C(=O)C2CCCN(Cc3ccc(C)s3)C2)c(OC)c1 (stereo not given)	2.2	33.3	1.4	i	63.4*	0.0
COCCCNC(=O)c1c(N)n(Cc2ccco2)c2nc3ccccc3nc12	-14.1	80.6	·	?	114.9*	·
Cc1cc(OC(=O)N(C)C)nc(-c2ccc(C)c(Cl)c2)n1	-7.2	3.7	0.7	?	9.2	·
CC(C)[C@]12O[C@H]1[C@@H]1O[C@]13[C@]1(O[C@H]1C[C@H]1C4=C(CC[C@@]13C)C(=O)OC4)[C@@H]2O	·	-67.8*	-6.4	i	-72.3	-0.1
COc1ccc(C(=O)C2CCCN(Cc3cccc(C)n3)C2)c(OC)c1 (stereo not given)	3.6	-4.1	·	i	-1.5	·
O=C1NC(=S)N(C2CC2)C(=O)/C1=C/c1ccc2c(c1)CCN2CCCCl	-16.2	-78.9*	-28.0	i	-83.1	-0.1
CCNC(=O)NC(=O)C(C)OC(=O)c1c(C)nn(Cc2ccccc2)c1Cl (stereo not given)	-17.2	-1.0	-4.9	i	20.8	-0.4
CC(C)CNC(=O)c1c(N)n(Cc2ccco2)c2nc3ccccc3nc12	-20.4	29.5	-78.3	i	55.7*	-0.7
C=CC1CN2CCC1CC2C(OC(C)=O)c1ccnc2ccc(OC)cc12 (stereo not given)	-2.0	0.3	15.8	i	3.4	·
c1ccc(-c2nc(N3CCOCC3)s[n+]2-c2ccccc2)cc1	2.7	10.6	0.8	i	10.4	-0.1
Cc1ccccc1-n1c(O)c(/C=N/NC(=O)c2ccccc2O)c(=O)[nH]c1=S	-46.0	-54.9*	·	i	-64.1	·
CCn1c(=O)cc(SCC(=O)N2CCC3(CC2)OCCO3)c2ccccc21	-18.5	34.0	-6.4	i	68.3*	0.4
CCC(=NCc1cccnc1)c1c(O)n(C2CCCCC2)c(=O)[nH]c1=O	-14.6	-7.8	-1.6	i	6.6	0.0
CC(=O)Cc1c[nH]c2ccccc12	-12.7	-90.8*	12.4	i	-92.1	·
CC(Cc1ccccc1)NCC(=O)Nc1cc(N(C)C)nc2ccccc12 (stereo not given)	·	24.3	12.5	i	58.0*	·
CC(Cc1ccccc1)NCc1ccccc1O (stereo not given)	-14.9	-2.5	2.2	i	2.0	0.0
Cc1cccc(N2C(=O)NC(=O)/C(=C\c3cccn3-c3ccc(Cl)cc3)C2=O)c1	39.8*	·	-8.3	i	·	0.1
C=C1C(=O)O[C@H]2[C@H]1[C@H](OC(=O)CC(=O)O[C@@H]1C[C@@H](C)[C@@H]3C=CC(=O)[C@@]3(C)[C@H]3OC(=O)C(=C)[C@H]13)C[C@@H](C)[C@H]1C=CC(=O)[C@]12C	-4.5	34.6	-4.8	i	31.0	·
CCC(=NCc1ccco1)c1c(O)n(C2CCCCC2)c(=O)[nH]c1=O	-12.4	29.2	2.7	i	66.4*	0.3
COCCCNC(=O)c1c(NC(=O)c2ccco2)n(Cc2ccccc2)c2nc3ccccc3nc12	-4.9	2.4	-12.8	i	19.0	-0.5
CC12CCC3C(CC=C4CC(O)CCC43C)C1C/C(=C\N1CCCC1)C2=O (stereo not given)	·	36.5	11.7	i	62.8*	·
CCN1C(=O)/C(=C/c2ccc3c(c2)CCN3CCCCl)C(=O)NC1=S	-13.1	3.8	-30.5	i	-2.0	-0.2
